The structures appear in SMILES notation. ≈ marks a conversion by molar mass, not a printed value.

The nature of data set [1]: Resistance index is the ratio of IC50 of resistant cell line/IC50 of sensitive cell line. It counts as functional. In a few lines: (§1)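 LoVo and doxorubicin-resistant LoVo/Dx colon cells grown in Ham's F12 with 10% fetal calf serum, glutamine, vitamins and Hepes at 37 °C. 2.5 × 10^5 cells/mL plated and preincubated 24 h, then exposed to drug for 144 h. MTT read-out at 570 nm. IC50 (µg/mL) derived; resistance index = IC50 resistant / IC50 sensitive line.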

Data set [2] in a line: (§2) The compound was tested for antitumor activity against P388 murine leukemia by measuring maximum tolerated dose. Type of data set: ADME, organism-based. To be noted: mouse, in vivo; read-out: LD10. Summed up:
(§3)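 CD2F1 mice were given 10^6 P388 cells iv, followed by iv treatment on days 1, 4 and 7 after transplantation. Mice were observed daily for toxicity and survival for 60 days. The value is the maximum tolerated dose, taken as LD10, or else the maximum dose administered.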

The test system of the next data set is P388. In words: Tested for antitumor activity against P388 murine leukemia. It counts as functional, Mus musculus. Summed up:
(§4)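 P388 cells kept by serial ip passage (10^5 cells) in DBA2 male mice. CD2F1 mice inoculated iv with 10^6 cells on day 0. Drug given iv on days 1, 4 and 7. Daily observation for toxicity and survival over 60 days. Median survival time per group, expressed as %T/C = MST treated/MST control × 100.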

A further data set has as its system LoVo/DX (Homo sapiens). In words: Tested in vitro for cytotoxic activity against Doxorubicin resistant Human colon Adenocarcinoma cell line.
A further data set concerns L1210. Put plainly: Tested in vitro for inhibitory activity against L1210 murine leukemia. To be noted: Mus musculus. It counts as functional, cell-based. Summed up:
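L1210 suspension cells grown in McCoy's 5A with 10% horse serum, 10% CO2, 37 °C. Drug dissolved in water and added to 10^5 cells/tube at final 0.01, 0.1, 1 and 10 µg/mL.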

For the next data set, the system named is LoVo. In words: Tested in vitro for cytotoxic activity against Human colon Adenocarcinoma sensitive cell line (LoVo). It counts as functional, cell-based. Summed up: as §1
Data set [3] concerns Mus musculus. Put plainly: The compound was tested for antitumor activity against P388 murine leukemia at 7.5 (mg/kg/day) dose; 0/16 -no. of toxic deaths/no. of mice. To be noted: in vivo. Type of data set: ADME, organism-based.
Data set [4] concerns Mus musculus. In words: The compound was tested for antitumor activity against P388 murine leukemia at 9 (mg/kg/day) dose. Type of data set: functional. Summed up:
as §4

In data set [5] the test system is Mus musculus. In words: The compound was tested for antitumor activity against P388 murine leukemia at 6 (mg/kg/day) dose; 0/15 -no. of toxic deaths/no. of mice. It counts as ADME, organism-based. To be noted: in vivo.
Data set [6] has as its system Mus musculus. Put plainly: The compound was tested for antitumor activity against P388 murine leukemia at 9 (mg/kg/day) dose; 3/8 -no. of toxic deaths/no. of mice. It counts as ADME, organism-based. To be noted: in vivo.
Data set [7] relates to Mus musculus. In words: The compound was tested for antitumor activity against P388 murine leukemia at 6 (mg/kg/day) dose. Type of data set: functional. In a few lines: as §4
The species named for data set [8] is Mus musculus. The description is as §2. To be noted: in vivo. It counts as ADME, organism-based. In a few lines:
as §3

Data set [9] concerns Mus musculus. Put plainly: The compound was tested for antitumor activity against P388 murine leukemia at 40 (mg/kg/day) dose. Type of data set: functional. Summed up: as §4
Data set [10] deals with Mus musculus. Put plainly: The compound was tested for antitumor activity against P388 murine leukemia at 60 (mg/kg/day) dose; 15/16 toxic deaths/total no of mice. Type of data set: ADME, organism-based. To be noted: in vivo.
Data set [11] deals with Mus musculus. In words: The compound was tested for antitumor activity against P388 murine leukemia at 60 (mg/kg/day) dose. It counts as functional. In a few lines:
as §4

Data set [12] deals with Mus musculus. In words: The compound was tested for antitumor activity against P388 murine leukemia at 18 (mg/kg/day) dose. It counts as functional. In a few lines:
as §4

The subject of data set [13] is Mus musculus. In words: The compound was tested for antitumor activity against P388 murine leukemia at 22 (mg/kg/day) dose. Type of data set: functional. In a few lines:
as §4

Data set [14] relates to Mus musculus. In words: The compound was tested for antitumor activity against P388 murine leukemia at 18 (mg/kg/day) dose; 1/40 toxic deaths/total no of mice. Type of data set: ADME, organism-based. To be noted: in vivo.
For data set [15], the system named is Mus musculus. In words: The compound was tested for antitumor activity against P388 murine leukemia at 8 (mg/kg/day) dose. It counts as functional. Summed up:
as §4

For data set [16], the system named is Mus musculus. In words: The compound was tested for antitumor activity against P388 murine leukemia at 27 (mg/kg/day) dose. It counts as functional. In a few lines:
as §4

The test system of data set [17] is Mus musculus. Put plainly: The compound was tested for antitumor activity against P388 murine leukemia at 40 (mg/kg/day) dose; 25/37 toxic deaths/total no of mice. Type of data set: ADME, organism-based. To be noted: in vivo.
Data set [18] has as its system Mus musculus. In words: The compound was tested for antitumor activity against P388 murine leukemia at 22 (mg/kg/day) dose; 1/8 toxic deaths/total no of mice. Type of data set: ADME, organism-based. To be noted: in vivo.
In data set [19] the test system is Mus musculus. Put plainly: The compound was tested for antitumor activity against P388 murine leukemia at 27 (mg/kg/day) dose;7/55 toxic deaths/total no of mice. Type of data set: ADME, organism-based. To be noted: in vivo.
Data set [20] has as its system Mus musculus. In words: The compound was tested for antitumor activity against P388 murine leukemia at 12(mg/kg/day) dose; 0/16 toxic deaths/total no of mice. To be noted: in vivo.
Data set [21] has as its system Mus musculus. In words: The compound was tested for antitumor activity against P388 murine leukemia at 8(mg/kg/day) dose; 0/8 toxic deaths/total no of mice. To be noted: in vivo. It counts as ADME, organism-based.
Data set [22] concerns Mus musculus. In words: The compound was tested for antitumor activity against P388 murine leukemia at 12 (mg/kg/day) dose. It counts as functional. In a few lines: as §4

In general, T/C refers to the result in the treated group divided by that in the control group, in per cent. One may read the IC50 as the concentration at which inhibition is half-maximal. High values mean weaker potency, low ones greater potency. For `NCCCNc1ccc(NCCCN)c2c1C(=O)c1ccncc1C2=O`, the Ratio in [1] is 26. For the same compound, the MTD in data set [2] is 40 mg/kg/day. For the same compound, the T/C in the data set with P388 was determined as 155%. Further, the values for the 50% inhibitory concentration (IC50) in the data set with LoVo/DX (Homo sapiens), in the data set on L1210 and in the data set on LoVo were 54.5 µg/mL (≈ 154 µM), 0.1 µg/mL (≈ 0.283 µM) and 2.1 µg/mL (≈ 5.94 µM), respectively.
Take `O=C1c2ccncc2C(=O)c2c(NCCN3CCCC3)ccc(NCCN3CCCC3)c21`: the Ratio in data set [1] was 1.4. For the same compound, the MTD in [2] worked out at 60 mg/kg/day. Moreover, the T/C in the data set on P388 worked out at 100%. In addition, the IC50 in the data set on LoVo/DX (Homo sapiens) was 0.7 µg/mL (≈ 1.61 µM); in the data set on L1210 it was 0.09 µg/mL (≈ 0.208 µM); in the data set on LoVo it was 0.5 µg/mL (≈ 1.15 µM).
For the compound `CN(C)CCNc1ccc(NCCN(C)C)c2c1C(=O)c1ccncc1C2=O`, in [1], the Ratio amounted to 1.7. Besides, the figures for the concentration for half-maximal inhibition (IC50) in the data set on LoVo/DX (Homo sapiens), in the data set with L1210 and in the data set with LoVo were 0.13 µg/mL (≈ 0.341 µM), 0.006 µg/mL (≈ 0.0157 µM) and 0.076 µg/mL (≈ 0.199 µM), respectively.
`COCCNCCNc1ccc(NCCNCCOC)c2c1C(=O)c1ccncc1C2=O` came in with an IC50 in the data set on L1210 of 0.44 µg/mL (≈ 0.997 µM).
`O=C1c2ccncc2C(=O)c2c(NCCN3CC3)ccc(NCCN3CC3)c21` returned a 50% inhibitory concentration (IC50) in the data set with L1210 of 0.002 µg/mL (≈ 0.0053 µM).
The same measure, in the same setting: under `CCNCCNc1ccc(NCCNCC)c2c1C(=O)c1ccncc1C2=O` stands 0.01 µg/mL (≈ 0.0262 µM).
With `CC(C)NCCNc1ccc(NCCNC(C)C)c2c1C(=O)c1ccncc1C2=O`, in data set [1], the Ratio stood at 11. The IC50 with LoVo/DX (Homo sapiens) came to 3.4 µg/mL (≈ 8.3 µM); with L1210, 0.03 µg/mL (≈ 0.0733 µM); in the data set with LoVo it was 0.3 µg/mL (≈ 0.733 µM).
In the case of `CN(C)CCCNc1ccc(NCCCN(C)C)c2c1C(=O)c1ccncc1C2=O`, the Ratio in data set [1] was found to be 2.4. For the same compound, the concentration for half-maximal inhibition (IC50) with LoVo/DX (Homo sapiens) was 0.36 µg/mL (≈ 0.879 µM); in the data set on L1210, 0.3 µg/mL (≈ 0.733 µM); with LoVo it was 0.15 µg/mL (≈ 0.366 µM).
In the case of `COc1cccc2c1C(=O)c1c(O)c3c(c(O)c1C2=O)C[C@@](O)(C(=O)CO)C[C@@H]3O[C@H]1C[C@H](N)[C@H](O)[C@H](C)O1` [DOXORUBICIN], the Ratio in [1] came to 133. Besides, in [2], the MTD is 7.5 mg/kg/day. In addition, the Toxic deaths in the data set with Mus musculus [3] amounted to 0; with Mus musculus [5] it was 0; in the data set with Mus musculus [6], 3. For the same compound, the T/C is 222% with Mus musculus [4], 181% in the data set with P388 and 175% in the data set with Mus musculus [7]. Besides, the half-inhibitory concentration (IC50) in the data set with LoVo/DX (Homo sapiens) is 4 µg/mL (≈ 7.36 µM); in the data set with LoVo, 0.03 µg/mL (≈ 0.0552 µM).
`O=C1c2ccncc2C(=O)c2c(NCCOCCO)ccc(NCCOCCO)c21`: the Ratio in data set [1] worked out at 31. Moreover, the 50% inhibitory concentration (IC50) in the data set on LoVo/DX (Homo sapiens) amounted to 267 µg/mL (≈ 642 µM); in the data set on LoVo, 8.7 µg/mL (≈ 20.9 µM).
`Cl.NCCNc1ccc(NCCN)c2c1C(=O)c1ccncc1C2=O`: in the data set filed under Mus musculus [8], the maximum tolerated dose is 27 mg/kg/day. Moreover, the T/C in the data set with Mus musculus [9] came to 128%; with Mus musculus [11], 36%; in the data set on Mus musculus [12], 206%; in the data set with Mus musculus [13], 250%; in the data set with Mus musculus [15] it was 162%; in the data set with Mus musculus [16], 230%. In the data set with Mus musculus [22], this compound gave a T/C of 194%. The Toxic deaths with Mus musculus [10] stood at 15; with Mus musculus [14], 1; in the data set with Mus musculus [17], 25; in the data set on Mus musculus [18], 1; in the data set on Mus musculus [19], 7; in the data set on Mus musculus [20] it was 0. This compound came in with a Toxic deaths in the data set with Mus musculus [21] of 0. Also, in the data set on L1210, inhibition was half-maximal at 0.01 µg/mL (IC50).
Turning to `CCCNCCNc1ccc(NCCNCCC)c2c1C(=O)c1ccncc1C2=O`, in data set [1], the Ratio worked out at 14. The 50% inhibitory concentration (IC50) in the data set with LoVo/DX (Homo sapiens) was found to be 2.8 µg/mL (≈ 6.84 µM); with L1210, 0.04 µg/mL (≈ 0.0977 µM); in the data set with LoVo, 0.2 µg/mL (≈ 0.488 µM).

Values taken from ChEMBL document CHEMBL1127837, “6,9-Bis[(aminoalkyl)amino]benzo[g]isoquinoline-5,10-diones. A novel class of chromophore-modified antitumor anthracene-9,10-diones: synthesis and antitumor evaluations” (J Med Chem, 1994).
